Experimental findings from ChEMBL document CHEMBL1146029, “The synthesis and in vitro testing of structurally novel antibiotics derived from acylnitroso Diels-Alder adducts” (2006) are described below.

Molecules are shown by their SMILES. Activity calls are given as the source filed them. No cut-off for these calls is given here.

One test relates to Pseudomonas aeruginosa. The test is described as follows: Antibacterial activity against PSE1 beta-lactamase Pseudomonas aeruginosa IV-3-13 by agar diffusion assay. The format is functional. In outline: (§1)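 Test bacteria at 10^6 CFU/ml were suspended in melted nutrient agar and poured into Petri dishes. 9 mm wells were cut and each filled with 50 µl of a 0.2 mM compound solution. Inhibition zones were read after 18 h at 37 °C. Growth of colonies inside the zone was flagged.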

The next test deals with Enterobacter cloacae. The test is described as follows: Antibacterial activity against ampC beta-lactamase Enterobacter cloacae P99 by agar diffusion assay. It is filed as functional.
Test [1] relates to Staphylococcus aureus. The test is described as follows: Antibacterial activity against MRSA Staphylococcus aureus 134/93 by agar diffusion assay. The format is functional. The method in brief:
as §1

The subject of the next test is Enterococcus faecalis. The test is described as follows: Antibacterial activity against VRE Enterococcus faecalis 1528 by agar diffusion assay. The format is functional. In outline:
as §1

The test system of test [2] is Escherichia coli. The test is described as follows: Antibacterial activity against wild type Escherichia coli DC0 by agar diffusion assay. It is filed as functional. In outline:
as §1

For test [3], the system named is Escherichia coli. The test is described as follows: Antibacterial activity against TEM1 beta-lactamase Escherichia coli IV-3-2 by agar diffusion assay. The format is functional. In outline: as §1
Test [4] concerns Staphylococcus aureus. The test is described as follows: Antibacterial activity against wild type Staphylococcus aureus SG 511 by agar diffusion assay. It is filed as functional. The method in brief: as §1
A further test relates to Mycobacterium. The test is described as follows: Antibacterial activity against wild type Mycobacterium vaccae IMET10670 by agar diffusion assay. It is filed as functional, Mycolicibacterium vaccae. In outline: as §1
Another test has as its system Salmonella enterica. The test is described as follows: Antibacterial activity against Salmonella enterica ATCC 13311 by agar diffusion assay. The format is functional. In outline:
as §1

For test [5], the system named is Escherichia coli. The test is described as follows: Antibacterial activity against Escherichia coli ATCC 33475 by agar diffusion assay. The format is functional. The method in brief: as §1
Test [6] has as its system Escherichia coli. The test is described as follows: Antibacterial activity against Escherichia coli X580 by agar diffusion assay. It is filed as functional. The method in brief: as §1
The test system of a further test is Klebsiella pneumoniae. The test is described as follows: Antibacterial activity against Klebsiella pneumoniae ATCC 8308 by agar diffusion assay. The format is functional. The method in brief: as §1
The next test concerns Candida albicans. The test is described as follows: Antifungal activity against Candida albicans BMSY 212 by agar diffusion assay. The format is functional. The method in brief:
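Agar-well diffusion: Candida albicans at 10^6 CFU/ml was seeded in melted nutrient agar and poured into plates. Compound was loaded as 50 µl of a 0.2 mM solution into 9 mm holes. Plates were incubated at 30 °C and the inhibition zones recorded.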

Test [7] has as its system Beta-lactamase (Bacillus cereus). The test is described as follows: Inhibition of Bacillus cereus penicillinase.

For `N[C@@H](C(=O)N[C@@H]1C(=O)N2C(C(=O)O)=C(Cl)CC[C@H]12)c1ccccc1` [LORACARBEF ANHYDROUS], the “inhibition zone (IZ)” value with Pseudomonas aeruginosa was determined as 0 mm; in the test with Enterobacter cloacae, 0 mm; with Staphylococcus aureus [1] it was 0 mm; with Enterococcus faecalis, 0 mm; in the test on Escherichia coli [2], 24 mm; in the test with Escherichia coli [3], 23 mm. Moreover, the “inhibition zone (IZ)” value is 28 mm in the test on Staphylococcus aureus [4] and 0 mm in the test on Mycobacterium.
As for `CO/N=C(\C(=O)N[C@@H]1C(=O)N2C(C(=O)O)=C(COC(C)=O)CS[C@H]12)c1csc(N)n1` [CEFOTAXIME], the “inhibition zone (IZ)” value turned out to be 0 mm in the test on Enterobacter cloacae; 0 mm with Staphylococcus aureus [1]; 22 mm in the test on Enterococcus faecalis; 21 mm with Escherichia coli [2]; 28 mm in the test on Escherichia coli [3]; 26 mm with Staphylococcus aureus [4]. The “inhibition zone (IZ)” value with Mycobacterium was found to be 0 mm.
On to `O=C(O)c1cn(C2CC2)c2cc(N3CCNCC3)c(F)cc2c1=O` [CIPROFLOXACIN], for which the “inhibition zone (IZ)” value with Pseudomonas aeruginosa came out at 35 mm; with Staphylococcus aureus [1] it was 0 mm; in the test on Enterococcus faecalis it was 24 mm; in the test with Escherichia coli [3], 27 mm; in the test on Staphylococcus aureus [4] it was 29 mm; in the test with Mycobacterium it was 38 mm.
As to `CC1(C)S[C@@H]2[C@H](NC(=O)Cc3ccccc3)C(=O)N2[C@H]1C(=O)O` [PENICILLIN G], the “inhibition zone (IZ)” value with Salmonella enterica amounted to 37 mm; in the test on Escherichia coli [5], 23 mm; with Escherichia coli [6], 54 mm; in the test with Klebsiella pneumoniae it was 12 mm.
On to `O=C(Cc1ccccc1)NCC(=O)N1O[C@H](C(=O)O)C[C@@H]1C(=O)O`, for which the “inhibition zone (IZ)” value was 0 mm with Salmonella enterica; 0 mm with Escherichia coli [5]; 26 mm with Escherichia coli [6]; 0 mm with Klebsiella pneumoniae; 0 mm in the test with Pseudomonas aeruginosa; 0 mm in the test on Enterobacter cloacae. Also, the “inhibition zone (IZ)” value in the test with Candida albicans, in the test on Staphylococcus aureus [1], in the test with Enterococcus faecalis, in the test on Escherichia coli [2], with Escherichia coli [3] and in the test on Staphylococcus aureus [4] was 0 mm in each case. Also, the “inhibition zone (IZ)” value in the test with Mycobacterium is recorded as 0 mm.
For the molecule `C[C@@H](NC(=O)Cc1ccccc1)C(=O)N1O[C@H](C(=O)O)C[C@@H]1C(=O)O`, the “inhibition zone (IZ)” value in the test on Salmonella enterica is given as 0 mm; in the test on Escherichia coli [5], 0 mm; in the test on Escherichia coli [6], 25 mm; in the test with Klebsiella pneumoniae, 0 mm.
Turning to `C[C@H](NC(=O)Cc1ccccc1)C(=O)N1O[C@H](C(=O)O)C[C@@H]1C(=O)O`, the “inhibition zone (IZ)” value is recorded as 0 mm in the test with Salmonella enterica, 0 mm in the test on Escherichia coli [5], 20 mm in the test on Escherichia coli [6] and 0 mm in the test on Klebsiella pneumoniae. For the same molecule, the inhibition result in [7] was “inactive”.
